FAK blocker: inhibitors of human focal adhesion kinase; hit rate 0.84% among 97,000; biochemical FAK kinase activity assay; inhibition, %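 (tested at 7 µM)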; in the data active = inhibition above about 19%;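 also: 0% = DMSO and 100% = reference compound high control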
PTK2B oligo ant: blocks oligomerization of human Pyk2 in cells; Q14289; Q293 cells, Pyk2 FERM NanoBiT luminescence; stronger effect = lower value; hit rate 0.83% among 99,000; z-score (the deposit names both 25 µM and 10 µM);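 active = Z-score of -3 or lower, scaled per plate to the spread of control and sample wells; inactive = z-score above -3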;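 also: negative z-score means lost luminescence so less FERM oligomerization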
Target sequence (Q14289 whole entry, looked up): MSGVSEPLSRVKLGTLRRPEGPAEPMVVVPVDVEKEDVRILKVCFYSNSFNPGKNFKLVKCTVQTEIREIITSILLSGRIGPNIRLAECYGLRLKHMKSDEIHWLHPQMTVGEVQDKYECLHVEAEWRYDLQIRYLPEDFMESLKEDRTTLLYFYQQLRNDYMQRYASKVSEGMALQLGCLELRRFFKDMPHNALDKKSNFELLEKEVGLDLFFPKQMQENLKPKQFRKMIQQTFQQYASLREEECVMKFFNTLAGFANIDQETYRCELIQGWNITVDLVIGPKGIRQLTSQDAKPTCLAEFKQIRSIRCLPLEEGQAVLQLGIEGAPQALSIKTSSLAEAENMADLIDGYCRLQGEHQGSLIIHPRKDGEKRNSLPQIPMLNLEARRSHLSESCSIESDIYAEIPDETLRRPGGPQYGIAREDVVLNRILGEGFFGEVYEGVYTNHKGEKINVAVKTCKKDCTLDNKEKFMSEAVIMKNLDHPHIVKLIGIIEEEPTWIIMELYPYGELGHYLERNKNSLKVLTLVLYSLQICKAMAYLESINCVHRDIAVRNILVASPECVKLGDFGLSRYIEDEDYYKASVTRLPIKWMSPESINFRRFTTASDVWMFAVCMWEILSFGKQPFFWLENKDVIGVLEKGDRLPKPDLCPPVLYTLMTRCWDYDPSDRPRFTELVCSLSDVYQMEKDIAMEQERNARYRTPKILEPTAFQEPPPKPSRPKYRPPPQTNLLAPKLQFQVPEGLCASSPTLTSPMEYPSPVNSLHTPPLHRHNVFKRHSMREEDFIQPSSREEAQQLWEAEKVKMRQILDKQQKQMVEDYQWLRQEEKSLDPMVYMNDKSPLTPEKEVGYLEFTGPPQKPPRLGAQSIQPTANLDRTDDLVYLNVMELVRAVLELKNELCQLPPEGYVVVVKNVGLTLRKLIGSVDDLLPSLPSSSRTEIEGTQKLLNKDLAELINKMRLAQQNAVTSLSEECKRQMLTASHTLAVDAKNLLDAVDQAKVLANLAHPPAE
Rev-RRE block: disrupts HIV-1 Rev binding to RRE RNA; AID 704; P05866; inhibition, % at 8 µM; hit rate 0.79% among 97,000; Rev peptide-RRE RNA binding, FRET;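 active = inhibition above the screen-wide mean plus 3 SD, cut at about 35% in these data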;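 also: 0% = median DMSO wells and 100% = median Neomycin B control wells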
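Test system – labelled RRE RNA duplex and labelled Rev peptide · Reagent – labelled Rev peptide · Doses – one concentration, 8 µM nominal · Incubation – 5 + 15 min at 25 °C · Signal – FRET fluorescence readout · Read-out basis – % inhibition of FRET ratio versus controls · Control set – DMSO wells as 0% and neomycin B wells as 100% inhibition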
PLK1 kinase inh: blocks human PLK1 kinase activity; inhibition, % at 10 µM; AID 619; P53350; recombinant PLK1 kinase, TR-FRET peptide phosphorylation; hit rate 0.53% among 97,000;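 active = inhibition of 50% or more in the single-concentration screen; inactive = inhibition below 50%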;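 also: 0% = DMSO max control and 100% = H-89 dihydrochloride min control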
Cav3 T inh: blocks human Cav3.2 T-type calcium channel | B-score at 10 µM | O95180 | hit rate 4% among 100,000 | Cav3.2-expressing cells, Fluo-4 calcium fluorescence FDSS; stronger effect = lower value;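 active = single-dose well whose peak fluorescence ratio is a statistical outlier from its plate by either plate-standardised score or position-corrected B-score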
Plk1 PBD FP: inhibitors of human Plk1 polo box domain binding. P53350. Plk1 PBD phosphopeptide binding, fluorescence polarization. inhibition, %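 (tested at about 20 µM)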. hit rate 0.13% among 97,000. AID 693; in the data active = inhibition above about 34%, passing the limit was not always enough
The depositor's hits bear a star; / = no result shown; [ ] = remark or other dose. The list is not random: actives were taken first. Their share in the collection is about 5.8%.

SMILES	FAK blocker	PTK2B oligo ant	Rev-RRE block	PLK1 kinase inh	Cav3 T inh	Plk1 PBD FP
CCOc1ccc(-n2c(O)c(C=Nc3ccc(N(CC)CC)cc3)c(=O)[nH]c2=O)cc1	2.5	-2.93	71.4*	-21.8	0.61	-3.9
Cc1ccc(S(=O)(=O)N[C@@H](CCCCN)C(=O)CCl)cc1	/	/	/	/	1.84	/
COc1ccc(OC)c(C2=NOC(C(=O)N3CCC4(CC3)OCCO4)C2)c1 (centres undefined)	-4.5	0.28	-0.8	-1.0	0.445	2.7
O=C(Cn1ncc2c3ccccc3n(Cc3cccc(Cl)c3)c2c1=O)N1CCC2(CC1)OCCO2	/	0.12	/	/	-10.7*	/
CN(C)C=C1C(=O)N(C2CCCCC2)C(=O)N(C2CCCCC2)C1=O	-0.2	-0.14	2.6	-3.4	-3.36	14.4
COc1ccc(CCN(C)Cc2c(F)cccc2F)cc1OC	-2.3	0.18	-1.4	-6.0	-0.041	14.2
CC(C)C(=O)c1cn(Cc2ccccc2C#N)c2ccccc12	0.3	-1.48	6.1	-7.1	-5.63*	19.4
CCn1nc(-c2cccs2)nc2c(=O)n(C)c(=O)nc1-2	/	-3.33*	/	/	/	/
O=c1c2ccccc2nc(-c2cccs2)n1-c1ccccc1	1.5	-0.39	-1.1	-2.5	-0.953	-2.0
CCOC(=O)N(CC)c1ccc(C(O)(C(=O)OCC)C(F)(F)F)cc1 (centres undefined)	/	0.23	/	/	-1.26	/
CCN1/C(=C\C=C\C2=[N+](CC)c3ccccc3C2(C)C)C(C)(C)c2ccccc21	-1.0	-3.37*	57.1*[fluorescence artefact?]	52.8*	/	-77.4
CCCCn1c(NS(=O)(=O)c2ccc(C)cc2)c(C(=O)OCC)c2nc3ccccc3nc21	/	-1.22	/	/	/	/
ON1C2CCCCC2N(O)C1c1ccccc1 (centres undefined)	-1.2	1.69	10.4	2.2	-3.6	41.8
CC12CN3CCN(C1)CC(C)(C3)C2=NO	0.9	-0.04	1.5	0.1	-0.207	-12.1
O=C1NC(=O)[C@]2(Cc3ccccc3N3CCN(c4ccccc4)CC32)C(=O)N1c1ccccc1 (some centres undefined)	-6.1	-0.59	5.2	-4.4	-4.55*	-10.2
O=C(C1CC(=O)N(c2ccc(F)c(Cl)c2)C1)N1CCC2(CC1)OCCO2 (centres undefined)	1.2	0.4	6.8	-15.7	0.491	-28.6
Cc1cc(C)c(C2=NOC(O)(C(F)(F)F)C2)c(=O)[nH]1 (centres undefined)	0.8	1.32	8.6	-2.6	-0.0711	9.5
O=c1c2ccccc2nc(N2CCCC2)n1-c1ccc(Cl)cc1	5.4	-0.29	7.8	-5.3	-4.58*	-12.3
CCN(CC)c1ccc(N=Cc2c(O)n(-c3ccccc3C)c(=O)[nH]c2=O)cc1	0.2	-1.74	65.6*	-14.9	-1.24	-21.6
CCCC[n+]1cc(/N=C(\[O-])OC)on1	-7.1	0.29	2.6	7.7	-1.95	-19.7
CCOC(=O)c1c(NC(=O)C(c2ccccc2)c2ccccc2)sc2c1C1CCN2CC1	-1.8	0	0.1	3.2	-4.15*	-38.2
CCn1c(O)c(C(=O)CC2NCCc3ccccc32)c(=O)n(CC)c1=S (centres undefined)	-1.0	-0.69	48.4*	-10.1	/	-1.0
COC(=O)c1c(C)[nH]c(C(=O)C(Cc2ccccc2)N(C)C)c1C (centres undefined)	0.7	-0.47	4.8	-9.7	0.392	-13.8
CCOC(=O)C(O)(c1ccc(N(CC)S(=O)(=O)c2ccccc2)cc1)C(F)(F)F (centres undefined)	-9.6	-1.67	6.3	4.7	-5.14*	18.9
CCOC(=O)C1=C(N)OC2=C(C(=O)CCC2)C12C(=O)N1c3c(ccc(C)c32)C(C)=CC1(C)C (centres undefined)	/	-0.13	/	/	-8.29*	/
SMILES	FAK blocker	PTK2B oligo ant	Rev-RRE block	PLK1 kinase inh	Cav3 T inh	Plk1 PBD FP
NCCc1c[nH]c2ccccc12	/	/	/	/	0.932	/
CCN(CC)c1ccc(N=Cc2c(O)n(Cc3ccccc3)c(=O)[nH]c2=O)cc1	-6.9	-0.48	32.6	-8.8	-4.35*	-24.9
CCN(c1ccc(C(O)(C(=O)OC)C(F)(F)F)cc1)S(=O)(=O)c1ccccc1 (centres undefined)	/	-1.49	/	/	-2.91*	/
CCCCC/C(=N\O)c1c[nH]c2ccccc12	12.6	-1.73	-1.9	-2.9	-4.6*	-8.3
CN(Cc1ccccc1)C(=C(Cl)Cl)/C(=C1/NCCN1Cc1ccc(Cl)nc1)[N+](=O)[O-]	-0.7	0.7	19.8	12.0	-1.73	-10.6
Fc1ccccc1CCNCc1cccc(Cl)c1Cl	1.1	1.66	8.6	-9.8	-1.25	-2.9

Compound activity as filed in PubChem.
